Consider three molecules from ChEMBL document CHEMBL1126882, “Orally active central dopamine and serotonin receptor ligands: 5-, 6-, 7-, and 8-[[trifluoromethyl)sulfonyl]oxy]-2-(di-n-propylamino)tetralins and the formation of active metabolites in vivo” (J Med Chem, 1993).

SMILES strings stand for the structures. The source made the active and inactive calls.

Data set [1] concerns Rattus norvegicus. The experiment in a line: post-synaptic agonistic effects by increase in locomotor activity at the dose of 0.08 umol/kg, sc in reserpinized rat. The format is functional. In outline:
(§1)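 Male Sprague-Dawley rats (200-300 g) given reserpine 5 mg/kg sc in the neck 18 h before testing. The test compound, in 0.9% saline, was given sc in the neck (n = 4-5). Rats were placed singly in photocell motility meters right after dosing. Counts were recorded over 30 min, alongside gross behavioural observation of 5-HT and DA signs. Statistics: ANOVA with Fischer's PLSD versus reserpine controls.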

Data set [2] deals with T1, Dopamine receptor (Rattus norvegicus) (UniProt P25115+P19020+P30729+P18901+P61169). Nature of the data set: Effective dose for half-maximal decrease in the accumulation of DOPA in reserpinized rat brain limbic area by sc administration. The format is functional, organism-based. In outline:
(§2)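 Male Sprague-Dawley rats (200-300 g) got reserpine 5 mg/kg sc 18 h before. The test drug (saline) was given sc or po (po rats fasted 18 h), with NSD 1015, 30 min before decapitation. DOPA and 5-HTP in limbic, striatal and hemispheral tissue were measured by HPLC-ED. ED50 (half-maximal decrease) was taken from 4-6-dose curves, with deviation estimated graphically from SEM.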

For data set [3], the target named is T1, Dopamine receptor (Rattus norvegicus). Nature of the data set: (§3) Effective dose for half-maximal decrease in the accumulation of DOPA in reserpinized rat brain limbic area by sc administration; Inactive. The class given is functional, organism-based. The method, boiled down:
as §2

The target is the same in data set [4]. Nature of the data set: Effective dose for half-maximal decrease in the accumulation of DOPA in reserpinized rat brain striatal area by sc administration. The class given is functional, organism-based. In outline:
as §2

Data set [5] has as its system Rattus norvegicus. Nature of the data set: Effective dose for half-maximal decrease in the accumulation of 5-hydroxytryptophan (5-HTP) in reserpinized rat brain striatal area by po administration; Inactive. The format is functional, organism-based. The method, boiled down: as §2
For data set [6], the target named is T1, Dopamine receptor (Rattus norvegicus). Nature of the data set: Effective dose for half-maximal decrease in the accumulation of DOPA in reserpinized rat brain striatal area by po administration. The class given is functional, organism-based. The method, boiled down:
as §2

Data set [7] has the same target. The experiment in a line: Effective dose for half-maximal decrease in the accumulation of DOPA in reserpinized rat brain hemispheral area by po administration. The format is functional, organism-based. The method, boiled down: as §2
For data set [8] the target is unchanged. The experiment in a line: (§4) Effective dose for half-maximal decrease in the accumulation of DOPA in reserpinized rat brain hemispheral area by sc administration; Inactive. The format is functional, organism-based. The method, boiled down: as §2
Data set [9] deals with T2, 5-hydroxytryptamine receptor 1A (Rattus norvegicus, UniProt P19327).
T2 sequence (P19327 whole entry): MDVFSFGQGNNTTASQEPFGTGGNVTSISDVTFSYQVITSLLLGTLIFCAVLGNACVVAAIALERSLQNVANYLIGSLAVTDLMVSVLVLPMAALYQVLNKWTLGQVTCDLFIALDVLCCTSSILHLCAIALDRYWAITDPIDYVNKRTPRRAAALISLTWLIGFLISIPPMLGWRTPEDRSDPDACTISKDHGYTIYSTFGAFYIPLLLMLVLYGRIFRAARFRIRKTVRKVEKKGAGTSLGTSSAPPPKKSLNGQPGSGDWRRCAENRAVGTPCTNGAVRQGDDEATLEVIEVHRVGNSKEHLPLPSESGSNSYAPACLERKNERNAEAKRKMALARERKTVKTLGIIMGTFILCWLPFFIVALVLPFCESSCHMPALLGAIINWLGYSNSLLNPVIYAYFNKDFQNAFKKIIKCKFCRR
The experiment in a line: (§5) Binding affinity against 5-hydroxytryptamine 1A receptor in homogenated rat brain tissue, using by [3H]8-OH-DPAT as radioligand. The format is tissue-based. In outline: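 Rat brain homogenate was washed and preincubated in 50 mM Tris (pH 8.0) containing NaCl, CaCl2 and MgCl2, plus 10 μM pargyline. Nonspecific binding was defined with 10 μM 5-HT. Six drug concentrations (10⁻⁴-10⁻⁹ M) were tested, triplicate or single run. IC50 came from a semilog plot with linear regression.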

The species entered for data set [10] is Rattus norvegicus. The experiment in a line: DA agonist induced behavior was charecterised by increased locomotion, sniffing and licking.++ indicates high intensity of behavioral effect. The format is functional, organism-based. The method, boiled down: as §1
Data set [11] concerns the target T1, Dopamine receptor (Rattus norvegicus). Nature of the data set: (§6) Effective dose for half-maximal decrease in the accumulation of DOPA in reserpinized rat brain striatal area by sc administration; Inactive. The class given is functional, organism-based. In outline:
as §2

Data set [12] shares this target. The experiment in a line: Effective dose for half-maximal decrease in the accumulation of DOPA in reserpinized rat brain limbic area by po administration. The class given is functional, organism-based. In outline:
as §2

Data set [13] concerns Rattus norvegicus. The experiment in a line: Effective dose for half-maximal decrease in the accumulation of 5-hydroxytryptophan (5-HTP) in reserpinized rat brain limbic area by po administration; Inactive. The format is functional, organism-based. The method, boiled down:
as §2

The subject of data set [14] is Rattus norvegicus. The experiment in a line: Effective dose for half-maximal decrease in the accumulation of 5-hydroxytryptophan (5-HTP) in reserpinized rat brain hemispheral area by po administration; Inactive. The class given is functional, organism-based. In outline:
as §2

Data set [15] can be described thus: (§7) Effective dose for half-maximal decrease in the accumulation of 5-hydroxytryptophan (5-HTP) in reserpinized rat brain limbic area by sc administration. The format is functional. In outline:
as §2

The target in a further data set is D(2) dopamine receptor (Rattus norvegicus, UniProt P61169). The experiment in a line: Binding affinity against dopamine receptor D2 in homogenated rat brain tissue, using by [3H]spiperone as radioligand. The class given is tissue-based. The method, boiled down:
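Rat striatal membranes were prepared in 50 mM potassium phosphate (pH 7.4). They were incubated with 0.5 nM [3H]spiperone (3 mg original tissue) for 10 min at 37 °C. Specific binding was defined with 10 μM 6,7-ADTN. Six drug concentrations (10⁻⁴-10⁻⁹ M) were tested, in triplicate or in a single experiment.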

A short description of data set [16]: (§8) Effective dose for half-maximal decrease in the accumulation of 5-hydroxytryptophan (5-HTP) in reserpinized rat brain striatal area by sc administration. The class given is functional. In outline: as §2
For data set [17], the target named is T1, Dopamine receptor (Rattus norvegicus). The experiment in a line: Effective dose for half-maximal decrease in the accumulation of DOPA in reserpinized rat brain hemispheral area by po administration; Inactive. The class given is functional, organism-based. In outline:
as §2

Data set [18] can be described thus: (§9) Effective dose for half-maximal decrease in the accumulation of 5-hydroxytryptophan (5-HTP) in reserpinized rat brain hemispheral area by sc administration. The class given is functional. The method, boiled down: as §2
Data set [19] is described as follows: (§10) Effective dose for half-maximal decrease in the accumulation of 5-hydroxytryptophan (5-HTP) in reserpinized rat brain hemispheral area by po administration. The class given is functional. In outline:
as §2

Data set [20] can be described thus: (§11) Effective dose for half-maximal decrease in the accumulation of 5-hydroxytryptophan (5-HTP) in reserpinized rat brain striatal area by po administration. The class given is functional. In outline: as §2
The target of data set [21] is T2, 5-hydroxytryptamine receptor 1A. The description is as §5. The format is tissue-based. In outline:
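Rat brain homogenate was washed and preincubated in 50 mM Tris (pH 8.0) containing NaCl, CaCl2 and MgCl2, plus 10 μM pargyline. It was incubated with 1 nM [3H]-8-OH-DPAT (final) for 15 min at 37 °C, then vacuum-filtered and counted by scintillation. Nonspecific binding was defined with 10 μM 5-HT. Six drug concentrations (10⁻⁴-10⁻⁹ M) were tested, triplicate or single run. IC50 came from a semilog plot with linear regression.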
The source holds these as a separate data set.

Data set [22] in a line: (§12) Effective dose for half-maximal decrease in the accumulation of 5-hydroxytryptophan (5-HTP) in reserpinized rat brain limbic area by po administration. The class given is functional. In outline:
as §2

Data set [23] deals with Rattus norvegicus. The data set is described as §7. The format is functional. The method, boiled down: as §2
Data set [24] concerns Rattus norvegicus. The description is as §3. The format is functional, organism-based. The method, boiled down:
as §2

For data set [25], the system named is Rattus norvegicus. Nature of the data set: Effective dose for half-maximal decrease in the accumulation of DOPA in reserpinized rat brain striatal area by po administration; Partial response at the highest dose tested. The class given is functional, organism-based. The method, boiled down:
as §2

For data set [26], the system named is Rattus norvegicus. The data set is described as §8. The format is functional. The method, boiled down:
as §2

Data set [27] concerns Rattus norvegicus. The data set is described as §4. The format is functional, organism-based. The method, boiled down: as §2
In data set [28] the test system is Rattus norvegicus. The data set is described as §9. The format is functional. In outline: as §2
Data set [29] in a line: Half-lives were estimated from the elimination phase of the blood conc-time curve after oral administration. The format is ADME, organism-based. The settings on record: rat, whole blood. The method, boiled down: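 Male Sprague-Dawley rats (300 g) with arterial catheters were dosed 24 h after surgery. Doses: 40 μmol/kg po by gavage and 5 μmol/kg iv, or 20 po and 1 iv. Po rats were fasted 18 h. Blood was sampled from 5 min to 12 h and measured by GC-MS after extraction at pH 11 against an internal standard, samples in duplicate. AUC po/iv came from n = 4 per route. Half-life was read graphically from the oral elimination phase.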

For data set [30], the system named is Rattus norvegicus. Nature of the data set: post-synaptic agonistic effects by increase in locomotor activity at the dose of 0.2 umol/kg, sc in reserpinized rat (p<0.005). The class given is functional. In outline: as §1
Data set [31] has as its system Rattus norvegicus. Nature of the data set: Effective dose for half-maximal decrease in the accumulation of DOPA in reserpinized rat brain limbic area by po administration; Partial response at the highest dose tested. The class given is functional, organism-based. The method, boiled down:
as §2

For data set [32], the system named is Rattus norvegicus. The description is as §10. The class given is functional. In outline:
as §2

Data set [33] deals with Rattus norvegicus. The description is as §11. The class given is functional. The method, boiled down:
as §2

For data set [34], the system named is Rattus norvegicus. The data set is described as §6. The class given is functional, organism-based. The method, boiled down:
as §2

The test system of data set [35] is Rattus norvegicus. The data set is described as §12. The format is functional. In outline:
as §2

D(2) dopamine receptor, sequence (P61169 whole entry): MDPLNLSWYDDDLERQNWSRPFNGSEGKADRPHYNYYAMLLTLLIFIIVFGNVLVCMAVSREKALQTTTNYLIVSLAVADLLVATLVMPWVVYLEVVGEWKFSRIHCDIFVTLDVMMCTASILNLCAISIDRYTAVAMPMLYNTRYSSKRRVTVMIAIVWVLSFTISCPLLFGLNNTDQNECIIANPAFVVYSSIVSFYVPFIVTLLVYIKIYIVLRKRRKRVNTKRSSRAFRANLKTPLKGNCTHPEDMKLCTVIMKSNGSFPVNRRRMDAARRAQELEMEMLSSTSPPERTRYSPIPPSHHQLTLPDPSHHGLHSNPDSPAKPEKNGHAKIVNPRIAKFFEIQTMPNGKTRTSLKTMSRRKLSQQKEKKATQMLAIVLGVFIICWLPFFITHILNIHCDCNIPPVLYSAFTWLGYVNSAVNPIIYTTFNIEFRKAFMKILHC

`CCCN(CCC)C1CCc2c(O)cccc2C1` (stereo unspecified) [5-OH-DPAT] came in with a Counts/30 in the data set with Rattus norvegicus [1] of 60 min. Also, the 50% effective dose (ED50) came to 0.01 µmol/kg in [2]; 0.01 µmol/kg in data set [4]; 0.5 µmol/kg in data set [6]; 4 µmol/kg in data set [7]; 0.7 µmol/kg in data set [12]. Also, the ED50 result (in [3]; in the data set on Rattus norvegicus [5]; in [8]; in [11]; with Rattus norvegicus [13]; with Rattus norvegicus [14]) was “inactive” in each case. Also, the Ki in [9] was found to be 1040 nM. Also, the Behavioral observation result in the data set listed under Rattus norvegicus [10] is “Active”.

For `CCCN(CCC)C1CCc2cccc(OC)c2C1` (stereo unspecified), the ED50 in [15] is 0.3 µmol/kg; in data set [6], 12.5 µmol/kg; in [16] it was 0.3 µmol/kg; in data set [18] it was 0.2 µmol/kg; in [19], 2.3 µmol/kg; in [20], 3.2 µmol/kg. In addition, the ED50 in data set [12] is 5.5 µmol/kg; in data set [22] it was 3.2 µmol/kg. The ED50 result in [3], in [8], in [17] and in [11] was “inactive” in each case. Further, the values for the Ki (at D(2) dopamine receptor; in [21]) were 160 nM and 10 nM, respectively.

As to `CCCN(CCC)C1CCc2cccc(O)c2C1` (stereo unspecified) [8-OH-DPAT], the ED50 is 0.05 µmol/kg with Rattus norvegicus [23]; “Weak activity” in the data set on Rattus norvegicus [25]; 0.04 µmol/kg in the data set with Rattus norvegicus [26]; 0.07 µmol/kg in the data set on Rattus norvegicus [28]; “Weak activity” in the data set on Rattus norvegicus [31]; 7.6 µmol/kg with Rattus norvegicus [32]. Also, the ED50 in the data set on Rattus norvegicus [33] is 7.9 µmol/kg; with Rattus norvegicus [35], 3 µmol/kg. The ED50 entry in the data set on Rattus norvegicus [24], with Rattus norvegicus [27] and in the data set on Rattus norvegicus [34] was “inactive” each time. In [29], the half-life was 1.2 h. For the same molecule, in the data set with Rattus norvegicus [30], the Counts/30 stood at 66 counts/30 min.

As usually defined, the ED50 is the dose at which the effect has come halfway, by size or by number of responders. Broadly, the Ki is the equilibrium dissociation constant of an inhibitor or competing ligand from its target. Higher therefore signals a looser hold on the target. Broadly, the half-life is the time needed for the level to fall by half in the phase considered.
